The source made the active and inactive calls. No cut-off for these calls is given here.

The test system of one data set is NIH3T3. Description: Antiproliferative activity against mouse NIH/3T3 cells after 72 hrs by MTT assay. It counts as cell-based. Conditions: NIH3T3, 72 h.
Another data set concerns A-431. Description: Antiproliferative activity against human A431 cells after 72 hrs by MTT assay. In kind it is functional, cell-based. As to conditions: A-431, 72 h. A general note: Tetrazolium dyes change colour on reduction, which living cells bring about.
A short description of data set [1]: Antiproliferative activity against human MCF7/beta cells after 72 hrs by MTT assay. It counts as functional, cell-based. As to conditions: MCF7, 72 h.
Data set [2] has as its target Epidermal growth factor receptor (Homo sapiens, UniProt P00533). Description: Inhibition of EGFR (unknown origin).
Data set [3] has as its system HUVEC. Description: Antiangiogenic activity in HUVEC assessed as disruption of tube-like structures at 0.1 uM after 18 hrs by phase contrast microscopy. Conditions: Homo sapiens.
A short description of data set [4]: Antiproliferative activity against mouse BNL 1ME A.7R.1 cells after 72 hrs by MTT assay. In kind it is functional, cell-based.
Data set [5] is described as follows: Toxicity in mouse BNL 1ME A.7R.1 cells allografted Balb/c mouse model assessed as body weight loss at 50 mg/kg, ip daily measured after 3 days. In kind it is organism-based. Details: dose 50 mg/kg, route intraperitoneal. Conditions: in vivo, 72 h.
Data set [6] relates to HUVEC. Description: Antiangiogenic activity in HUVEC assessed as reduction in cell migration at 1 uM after 4 hrs by matrigel assay. It counts as functional, cell-based. As to conditions: Homo sapiens, in the assay text read “by modified Boyden chamber assay” for “by matrigel assay”. Summed up:
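Modified Boyden chamber. HUVECs (3×10^4 cell/cm²) were placed on 5.0 µm pore inserts in basal medium with 1% FCS, ±1 µM compound; the lower chamber held growth-factor medium. After 4 h, cells were fixed, the upper side was swabbed, and membranes were DAPI-stained. Nuclei were counted in five fields per insert. Five repeats; results are the percent change from growth-factor-only controls.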

Data set [7] deals with HUVEC. Description: Antiproliferative activity against HUVEC after 72 hrs by MTT assay. In kind it is cell-based. Conditions: Homo sapiens.
The target in data set [8] is Vascular endothelial growth factor receptor 2 (Homo sapiens) (UniProt P35968). The data set is described as follows: Inhibition of VEGFR2 (unknown origin) at 1 uM. In a few lines:
(§1)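 Recombinant FGFR-1 or VEGFR-2 (final 200 ng/mL) in MOPS pH 7.2 buffer with MgCl2, EGTA, EDTA, DTT and BSA. Compound range was 1–0.01 µM. Reactions used myelin basic protein (0.2 mg/ml), 0.05 mM ATP and 0.25 μCi [γ-32P]ATP, 30 °C for 20 min.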

In a further data set the test system is HT-29. Description: Antiproliferative activity against human HT-29 cells after 72 hrs by MTT assay. It counts as functional, cell-based. Conditions: HT-29, 72 h.
The test system of data set [9] is HUVEC. Description: Induction of apoptosis in HUVEC assessed as mono-/oligo-nucleosome formation at 10 uM after 24 hrs by ELISA. In kind it is functional, cell-based. As to conditions: Homo sapiens. (ELISA stands for enzyme-linked immunosorbent assay.)
The test system of data set [10] is Mus musculus. The data set is described as follows: Inhibition of FGF2-induced neovascularization in C57/BL6 mouse assessed as reduction in hemoglobin concentration in matrigel plug at 1 uM, sc measured after 7 days. In kind it is functional, organism-based. Summed up: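 Three-month-old C57/BL6 mice under isoflurane received 0.5 mL Matrigel GFR subcutaneously into the flank. The gel contained heparin (12 U.I.), ±FGF-2 200 ng/plug and 1 µM compound. After 7 days, plugs were removed and steeped overnight at 4 °C in 0.1% Brij-35/PBS. Hemoglobin was measured with Drabkin's reagent at 540 nm.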

Data set [11] has as its target Fibroblast growth factor receptor 1 (Homo sapiens, UniProt P11362). Description: Inhibition of FGFR1 (unknown origin). In a few lines:
as §1

The test system of the next data set is HeLa. Description: Antiproliferative activity against human HeLa cells after 72 hrs by MTT assay. It counts as functional, cell-based.
For data set [12], the target named is Proto-oncogene tyrosine-protein kinase Src (Homo sapiens, UniProt P12931). The data set is described as follows: Inhibition of Src (unknown origin).
Proto-oncogene tyrosine-protein kinase Src, sequence (P12931 2-536 limits assumed): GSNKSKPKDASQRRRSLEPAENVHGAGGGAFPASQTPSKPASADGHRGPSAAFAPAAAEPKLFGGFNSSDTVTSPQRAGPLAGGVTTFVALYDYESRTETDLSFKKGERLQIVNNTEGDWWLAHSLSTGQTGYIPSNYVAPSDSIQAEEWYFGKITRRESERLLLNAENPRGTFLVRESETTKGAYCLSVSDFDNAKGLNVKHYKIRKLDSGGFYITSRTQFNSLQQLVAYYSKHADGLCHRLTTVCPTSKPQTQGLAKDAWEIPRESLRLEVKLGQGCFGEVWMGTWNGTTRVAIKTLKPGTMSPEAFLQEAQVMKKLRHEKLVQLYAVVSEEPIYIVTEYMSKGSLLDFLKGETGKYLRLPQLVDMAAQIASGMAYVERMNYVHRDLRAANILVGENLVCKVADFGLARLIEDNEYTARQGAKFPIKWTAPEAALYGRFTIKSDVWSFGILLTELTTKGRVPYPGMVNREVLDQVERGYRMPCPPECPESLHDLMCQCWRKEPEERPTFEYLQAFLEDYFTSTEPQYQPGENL
Data set [13] concerns the target Tyrosine-protein kinase ABL1 (Homo sapiens, UniProt P00519). The data set is described as follows: Inhibition of Abl (unknown origin).
Data set [14] concerns HUVEC. Description: Antiproliferative activity against HUVEC assessed as reduction in cell viability at 10 uM after 24 hrs by MTT assay. In kind it is cell-based. Conditions: human. In a few lines: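 Primary HUVECs (passage ≤5) were seeded at 1×10^4 cell/cm² and grown for 24 h. They were exposed to compound at 10 μM for 24 h (20 h, then MTT 0.50 mg/ml for 4 h). Absorbance was read at 570 nm. Results are the percent change from untreated cultures; mean ± SD of ≥3 experiments.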

The subject of data set [15] is HUVEC. The data set is described as follows: Antiangiogenic activity in HUVEC assessed as effect on number of cell meshwork at 0.1 uM after 18 hrs. Conditions: Homo sapiens.
Data set [16] deals with T1, Platelet-derived growth factor receptor beta (Homo sapiens, UniProt P09619). The data set is described as follows: Inhibition of PDGFRbeta (unknown origin) at 1 uM.
T1 sequence (P09619 whole entry): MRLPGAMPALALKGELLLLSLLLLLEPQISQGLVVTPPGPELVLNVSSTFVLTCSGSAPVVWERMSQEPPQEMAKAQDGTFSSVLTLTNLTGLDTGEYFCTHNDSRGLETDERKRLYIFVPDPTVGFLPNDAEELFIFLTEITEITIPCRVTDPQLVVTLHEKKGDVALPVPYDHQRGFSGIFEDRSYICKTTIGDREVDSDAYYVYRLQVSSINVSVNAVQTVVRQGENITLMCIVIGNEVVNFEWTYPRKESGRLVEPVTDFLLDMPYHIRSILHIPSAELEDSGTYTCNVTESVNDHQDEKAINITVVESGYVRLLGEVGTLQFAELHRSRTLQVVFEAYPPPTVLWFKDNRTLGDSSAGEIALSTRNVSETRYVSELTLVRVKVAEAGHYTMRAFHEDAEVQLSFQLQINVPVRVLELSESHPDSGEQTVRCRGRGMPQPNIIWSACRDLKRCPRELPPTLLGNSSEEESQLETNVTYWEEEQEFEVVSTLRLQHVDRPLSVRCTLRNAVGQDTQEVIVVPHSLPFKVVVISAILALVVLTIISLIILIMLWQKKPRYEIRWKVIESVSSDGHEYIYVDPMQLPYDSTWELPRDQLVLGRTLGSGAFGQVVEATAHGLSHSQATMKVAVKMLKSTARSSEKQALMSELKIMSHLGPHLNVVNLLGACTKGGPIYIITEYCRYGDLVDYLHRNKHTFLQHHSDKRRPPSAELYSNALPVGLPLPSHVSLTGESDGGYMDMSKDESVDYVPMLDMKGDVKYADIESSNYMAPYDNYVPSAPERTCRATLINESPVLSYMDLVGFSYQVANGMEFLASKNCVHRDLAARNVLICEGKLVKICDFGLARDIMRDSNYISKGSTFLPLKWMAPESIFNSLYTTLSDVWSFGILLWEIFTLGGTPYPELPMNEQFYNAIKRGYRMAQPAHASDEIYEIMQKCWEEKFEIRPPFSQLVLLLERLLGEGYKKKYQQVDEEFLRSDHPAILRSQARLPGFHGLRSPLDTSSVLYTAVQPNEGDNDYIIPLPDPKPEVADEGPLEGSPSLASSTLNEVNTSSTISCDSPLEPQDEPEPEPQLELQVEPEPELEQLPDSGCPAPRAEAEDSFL
Data set [17] relates to Mus musculus. The data set is described as follows: Antitumor activity against mouse BNL 1ME A.7R.1 cells allografted in Balb/c mouse assessed as tumor growth inhibition at 50 mg/kg, ip daily measured after 7 days. In kind it is functional, organism-based. Further details: dose 50 mg/kg. Summed up:
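Male Balb/c mice, 10 weeks old, received 10⁷ BNL 1ME A.7R.1 cells in PBS subcutaneously in the dorsal region. From day 7, mice were dosed daily ip with 50 mg/kg in 0.9% NaCl with 5% PEG 400 and 0.5% Tween 80, or vehicle. Tumors were measured daily for 7 days by caliper (V = AB²/2). Mean ± SEM, five animals per group.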

Data set [18] addresses T1, Platelet-derived growth factor receptor beta. Description: Inhibition of PDGFRbeta (unknown origin).
In data set [19] the test system is HUVEC. The data set is described as follows: Antiangiogenic activity in HUVEC assessed as decrease in dimensional parameters at 0.1 uM after 18 hrs. Conditions: Homo sapiens.

Fibroblast growth factor receptor 1, sequence (P11362 whole entry): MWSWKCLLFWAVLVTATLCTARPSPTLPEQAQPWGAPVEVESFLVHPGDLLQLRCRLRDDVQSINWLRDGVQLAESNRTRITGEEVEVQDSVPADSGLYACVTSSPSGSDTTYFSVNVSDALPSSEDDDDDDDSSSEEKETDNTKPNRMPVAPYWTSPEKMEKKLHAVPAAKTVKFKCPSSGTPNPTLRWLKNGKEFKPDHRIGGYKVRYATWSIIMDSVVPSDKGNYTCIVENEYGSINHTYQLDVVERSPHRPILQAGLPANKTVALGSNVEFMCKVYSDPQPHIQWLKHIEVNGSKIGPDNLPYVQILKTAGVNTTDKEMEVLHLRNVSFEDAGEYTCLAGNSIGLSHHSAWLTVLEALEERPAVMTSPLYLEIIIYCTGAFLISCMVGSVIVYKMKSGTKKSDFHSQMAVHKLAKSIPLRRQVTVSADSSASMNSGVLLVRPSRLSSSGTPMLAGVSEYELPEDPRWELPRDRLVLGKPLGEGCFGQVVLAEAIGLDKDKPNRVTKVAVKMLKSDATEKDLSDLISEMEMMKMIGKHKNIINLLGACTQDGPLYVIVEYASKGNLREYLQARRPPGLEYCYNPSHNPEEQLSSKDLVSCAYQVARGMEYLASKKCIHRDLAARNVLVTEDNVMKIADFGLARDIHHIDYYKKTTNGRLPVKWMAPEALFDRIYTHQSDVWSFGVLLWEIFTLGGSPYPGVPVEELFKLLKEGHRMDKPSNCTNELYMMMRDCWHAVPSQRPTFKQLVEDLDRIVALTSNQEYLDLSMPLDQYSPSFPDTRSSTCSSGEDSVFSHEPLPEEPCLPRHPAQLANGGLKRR
Tyrosine-protein kinase ABL1, sequence (P00519 whole entry): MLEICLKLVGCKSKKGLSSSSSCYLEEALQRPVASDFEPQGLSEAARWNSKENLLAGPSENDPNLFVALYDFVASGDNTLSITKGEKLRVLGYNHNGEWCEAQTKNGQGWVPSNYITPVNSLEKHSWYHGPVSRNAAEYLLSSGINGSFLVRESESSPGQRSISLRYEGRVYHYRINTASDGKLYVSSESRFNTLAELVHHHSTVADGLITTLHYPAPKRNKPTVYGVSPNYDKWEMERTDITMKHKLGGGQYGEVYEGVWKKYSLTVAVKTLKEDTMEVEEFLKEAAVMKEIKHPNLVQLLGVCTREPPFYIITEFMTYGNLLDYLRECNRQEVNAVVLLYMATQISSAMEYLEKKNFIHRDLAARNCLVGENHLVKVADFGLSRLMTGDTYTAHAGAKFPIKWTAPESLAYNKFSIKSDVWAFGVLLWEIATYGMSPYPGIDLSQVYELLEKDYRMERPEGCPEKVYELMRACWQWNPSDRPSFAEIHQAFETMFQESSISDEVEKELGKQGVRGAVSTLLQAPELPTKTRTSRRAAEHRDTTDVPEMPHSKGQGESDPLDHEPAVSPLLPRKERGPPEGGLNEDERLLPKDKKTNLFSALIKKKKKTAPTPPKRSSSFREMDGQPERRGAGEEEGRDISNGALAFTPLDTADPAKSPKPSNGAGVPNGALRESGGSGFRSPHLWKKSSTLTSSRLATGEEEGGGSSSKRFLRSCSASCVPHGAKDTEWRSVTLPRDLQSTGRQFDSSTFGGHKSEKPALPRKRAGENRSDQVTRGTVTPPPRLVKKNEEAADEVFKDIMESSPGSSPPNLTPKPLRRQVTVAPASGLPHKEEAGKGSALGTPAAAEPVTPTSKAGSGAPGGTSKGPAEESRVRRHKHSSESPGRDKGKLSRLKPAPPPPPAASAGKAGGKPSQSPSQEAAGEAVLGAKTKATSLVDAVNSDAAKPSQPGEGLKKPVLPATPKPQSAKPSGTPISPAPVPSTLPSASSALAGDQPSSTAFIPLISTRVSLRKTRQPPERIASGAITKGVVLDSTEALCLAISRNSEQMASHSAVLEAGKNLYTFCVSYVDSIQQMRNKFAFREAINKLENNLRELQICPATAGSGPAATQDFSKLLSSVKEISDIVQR
Vascular endothelial growth factor receptor 2 (Homo sapiens), sequence (P35968 whole entry): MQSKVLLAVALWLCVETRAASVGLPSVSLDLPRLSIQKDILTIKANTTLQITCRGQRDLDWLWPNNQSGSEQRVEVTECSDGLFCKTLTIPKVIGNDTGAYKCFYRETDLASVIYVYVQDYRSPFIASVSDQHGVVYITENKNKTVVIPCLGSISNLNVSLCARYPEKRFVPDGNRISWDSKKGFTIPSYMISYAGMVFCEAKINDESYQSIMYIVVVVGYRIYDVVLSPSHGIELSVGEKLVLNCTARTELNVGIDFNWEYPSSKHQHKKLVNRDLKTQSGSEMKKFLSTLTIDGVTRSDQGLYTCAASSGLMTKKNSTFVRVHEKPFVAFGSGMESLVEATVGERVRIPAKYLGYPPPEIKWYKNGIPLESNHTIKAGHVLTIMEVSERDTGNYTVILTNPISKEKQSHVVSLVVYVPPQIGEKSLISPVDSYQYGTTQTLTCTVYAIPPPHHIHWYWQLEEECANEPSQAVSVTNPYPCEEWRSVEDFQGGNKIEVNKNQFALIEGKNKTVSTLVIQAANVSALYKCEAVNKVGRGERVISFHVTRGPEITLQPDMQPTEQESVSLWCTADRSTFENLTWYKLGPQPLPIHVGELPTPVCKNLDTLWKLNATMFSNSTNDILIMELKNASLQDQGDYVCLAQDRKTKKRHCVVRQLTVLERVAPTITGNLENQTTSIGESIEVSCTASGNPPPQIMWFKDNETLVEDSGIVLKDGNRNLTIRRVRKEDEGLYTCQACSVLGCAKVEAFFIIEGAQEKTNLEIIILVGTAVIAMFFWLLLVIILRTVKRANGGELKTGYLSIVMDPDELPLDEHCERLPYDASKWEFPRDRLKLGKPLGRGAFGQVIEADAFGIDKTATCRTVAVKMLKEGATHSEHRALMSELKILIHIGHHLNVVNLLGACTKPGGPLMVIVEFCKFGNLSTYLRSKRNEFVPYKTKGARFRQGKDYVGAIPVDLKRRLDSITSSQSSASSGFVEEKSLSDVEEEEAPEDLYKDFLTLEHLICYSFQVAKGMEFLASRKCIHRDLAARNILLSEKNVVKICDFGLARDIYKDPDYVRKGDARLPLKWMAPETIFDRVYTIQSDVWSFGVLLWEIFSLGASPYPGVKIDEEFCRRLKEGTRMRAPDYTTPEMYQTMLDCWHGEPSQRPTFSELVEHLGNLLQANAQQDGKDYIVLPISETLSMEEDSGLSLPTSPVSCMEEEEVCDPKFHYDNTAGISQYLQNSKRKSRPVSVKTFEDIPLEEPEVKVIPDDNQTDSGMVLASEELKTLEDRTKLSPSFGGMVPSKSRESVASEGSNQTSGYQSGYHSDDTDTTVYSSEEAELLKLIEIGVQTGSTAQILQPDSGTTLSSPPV

Usually IC50 stands for the midpoint of a concentration-inhibition curve. Read a low IC50 as higher potency. For `Cc1ccnc(Nc2ncnc3cc4c(cc23)OCO4)c1`, the IC50 in the data set with NIH3T3 and with A-431 was more than 10000 nM each time.

For `Cc1ccnc(Nc2ncnc3cc4c(cc23)OCCO4)c1`, the IC50 in the data set with NIH3T3 is 6600 nM; with A-431, 5170 nM.

For the molecule `C=CCOc1cc2ncnc(Nc3cccc(C)c3)c2cc1OC`, the IC50 in the data set with NIH3T3 amounted to 6600 nM; with A-431, 8450 nM.

`Brc1cccc(Nc2ncnc3c2ccc2ccccc23)c1`: the IC50 in the data set on NIH3T3 and in the data set on A-431 was more than 10000 nM in each case.

For `Cc1cccc(Nc2ncnc3c2ccc2ccccc23)c1`, the IC50 in the data set with NIH3T3 and with A-431 was more than 10000 nM each time.

As for `Cn1c(=O)n(C)c2cc3c(Nc4cccc(Br)c4)ncnc3cc21`, the IC50 in the data set with NIH3T3 and in the data set with A-431 was more than 10000 nM in each case.

On to `Cc1cccc(Nc2ncnc3cc4c(cc23)OCO4)n1`, for which the half-inhibitory concentration (IC50) in the data set with NIH3T3 and with A-431 was more than 10000 nM in each case.

In the case of `Cc1cccc(Nc2ncnc3cc4c(cc23)n(C)c(=O)n4C)c1`, the IC50 in the data set with NIH3T3 and in the data set on A-431 was more than 10000 nM in each case.

Regarding `C=CCOc1cc2ncnc(Nc3cccc(Br)c3)c2cc1OC`, the results for the IC50 with NIH3T3 and in the data set with A-431 were more than 10000 nM and 4490 nM, respectively.

As for `Cn1c(=O)n(C)c2cc3c(Nc4cccc(C(F)(F)F)c4)ncnc3cc21`, the IC50 in the data set on NIH3T3 and with A-431 was more than 10000 nM in each case.

With `C=CCOc1cc2ncnc(Nc3cccc(C(F)(F)F)c3)c2cc1OC`, the IC50 was more than 10000 nM with NIH3T3 and 5950 nM with A-431.

A word on the inhibition: it is the drop in the measured response relative to a control, in per cent. Regarding `Cl.c1ccc(-c2cccc(Nc3ncnc4cc5c(cc34)OCCCO5)c2)cc1`, the IC50 was determined as 700 nM in data set [1]; 27 nM in [2]; 3000 nM in data set [4]; 910 nM in the data set on HUVEC [7]; 710 nM with HT-29; 920 nM with NIH3T3. For the same molecule, the IC50 is 63 nM in data set [11]; 660 nM in the data set on A-431; 5490 nM in the data set on HeLa; 645 nM in data set [12]; 56 nM in [13]. For the same molecule, the outcome in the data set with HUVEC [3] was inactive. Besides, the Activity entry (in data set [5]; in the data set with HUVEC [14]) was “Toxic” throughout. Also, the inhibition entry in the data set with HUVEC [6] and in the data set on Mus musculus [10] was “Active” throughout. The inhibition in [8] was found to be 30%; in data set [16], 40%. In addition, the outcome in the data set on HUVEC [9] and in the data set on HUVEC [15] was Active.

With `FC(F)(F)c1cccc(Nc2ncnc3c2ccc2ccccc23)c1`, the 50% inhibitory concentration (IC50) in the data set on NIH3T3 and in the data set on A-431 was more than 10000 nM each time.

As for `Cl.c1ccc(-c2cccc(Nc3ncnc4cc5c(cc34)OCCO5)c2)cc1`, the IC50 in data set [1] turned out to be 740 nM; in [4] it was 2700 nM; with HUVEC [7] it was 80 nM; in the data set with HT-29 it was 680 nM; in the data set with NIH3T3 it was 600 nM; in data set [11], 178 nM. Besides, the 50% inhibitory concentration (IC50) in the data set with HeLa turned out to be 620 nM; in [18], 100 nM; in [12], 642 nM; in [13], 24 nM. In addition, the outcome in the data set with HUVEC [3], with HUVEC [9], in the data set with HUVEC [19] and in the data set on HUVEC [15] was Active. Further, the inhibition entry with HUVEC [6] and with Mus musculus [10] was “Active” in each case. This molecule also had an inhibition in [8] of 50%. In addition, the TGI result in the data set with Mus musculus [17] is “inactive”. The Activity entry in the data set on HUVEC [14] is given as “Toxic”.

Regarding `Cc1cccc(Nc2ncnc3cc4c(cc23)OCCO4)n1`, the IC50 with NIH3T3 and in the data set with A-431 was more than 10000 nM in each case.

Turning to `CS(=O)(=O)Nc1cccc(Nc2ncnc3cc4c(cc23)OCCO4)c1`, the 50% inhibitory concentration (IC50) with NIH3T3 and in the data set on A-431 was more than 10000 nM in each case.

Consider `COc1cc2ncnc(Nc3cccc(Br)c3)c2cc1OC`, for which the IC50 in data set [1] was 8210 nM; in data set [4] it was 9500 nM; in the data set on HUVEC [7] it was 4060 nM; in the data set with HT-29, more than 10000 nM; in the data set with NIH3T3, more than 10000 nM; with HeLa, more than 10000 nM. For the same molecule, the outcome in the data set with HUVEC [3] was inactive. In addition, the inhibition result in the data set with HUVEC [6] is “Active”. For the same molecule, in the data set on Mus musculus [10], the inhibition result was “inactive”. Further, in the data set with HUVEC [15], the result was Active.

In the case of `Cl.c1ccc(-c2cccc(Nc3ncnc4cc5c(cc34)OCO5)c2)cc1`, the outcome with HUVEC [3] and with HUVEC [9] was inactive. The 50% inhibitory concentration (IC50) was 2800 nM in data set [4]; 750 nM with HUVEC [7]; 950 nM in the data set on HT-29; 600 nM in the data set with NIH3T3; 63 nM in data set [11]; 243 nM in data set [18]. For the same molecule, the IC50 was determined as 32 nM in data set [12] and 51 nM in [13]. The inhibition entry with HUVEC [6] and with Mus musculus [10] was “Active” throughout. For the same molecule, the TGI result in the data set with Mus musculus [17] is “Active”. For the same molecule, in the data set with HUVEC [14], the Activity entry was “Non-toxic”. In the data set on HUVEC [15], the outcome was Active.

`CS(=O)(=O)Nc1cccc(Nc2ncnc3cc4c(cc23)OCO4)c1`: the IC50 with NIH3T3 and in the data set with A-431 was more than 10000 nM throughout.

The values are drawn from ChEMBL document CHEMBL2417485, “Quinazoline-based multi-tyrosine kinase inhibitors: synthesis, modeling, antitumor and antiangiogenic properties” (Eur J Med Chem, 2013).
